Results from different studies.
Protocols differ between the studies behind these lines.

Compound	tested on	assay	system	conditions	endpoint	value
Cc1ccc(NC(=O)C2(c3ccc4c(c3)OC(F)(F)O4)CC2)nc1-c1cccc(C(=O)O)c1	Severe acute respiratory syndrome coronavirus 2	viral replication, inhibitor	Calu-3	replicon	IC50	0.458 µM
O=[N+]([O-])NC(=S)NN=Cc1ccc(Br)cc1	Leishmania tropica	parasite growth	J774.A1	72 h, intracellular, amastigote	IC50	1140 µM
N.N.[Cl][Pt][Cl]	NALM-6	cell growth or viability, ATP luminescence	–	72 h	IC50	1.05 µM
COc1cnc(OC)n2nc(NS(=O)(=O)c3c(OCC(F)F)cccc3C(F)(F)F)nc12	L02	cell growth or viability, CCK-8	–	100 µM, 72 h	inhibition	1.54%
COc1ncc(-c2cn([C@@H]3O[C@](F)(CO[P@@](=O)(N[C@@H](C)C(=O)OC(C)C)Oc4ccccc4)[C@@H](O)[C@H]3O)cn2)cn1	Severe acute respiratory syndrome coronavirus 2	viral replication, inhibitor	A549-ACE2	24 h	IC50	> 100 µM
O=c1[nH]c2ccccc2n1C1CCN(CCCC(c2ccc(F)cc2)c2ccc(F)cc2)CC1	Severe acute respiratory syndrome coronavirus 2	viral replication, inhibitor	Caco-2	replicon	IC50	2.14 µM
Cc1ccc(C=NNC(=S)N[N+](=O)[O-])cc1	Leishmania tropica	parasite growth	J774.A1	72 h, intracellular, amastigote	IC50	331 µM
CC(=O)O[C@H]1C(=O)[C@@]2(C)[C@H]([C@H](OC(=O)c3ccccc3)[C@]3(O)C[C@H](OC(=O)[C@H](O)[C@@H](NC(=O)c4ccccc4)c4ccccc4)C(C)=C1C3(C)C)[C@]1(OC(C)=O)CO[C@@H]1C[C@@H]2O	L02	cell growth or viability, CCK-8	–	12.5 µM, 72 h	inhibition	> 90%
Nc1ncncc1-c1cn([C@@H]2O[C@](F)(CO)[C@@H](O)[C@H]2O)cn1	Severe acute respiratory syndrome coronavirus 2	viral replication, inhibitor	A549-ACE2	24 h	IC50	> 100 µM
CC1=NN(c2ccc(C)c(C)c2)C(=O)/C1=N\Nc1cccc(-c2cccc(C(=O)O)c2)c1O	Severe acute respiratory syndrome coronavirus 2	viral replication, inhibitor	Calu-3	replicon	IC50	4.55 µM
COc1nc(N)ncc1-c1cn([C@@H]2O[C@](F)(CO[P@@](=O)(N[C@@H](C)C(=O)OC(C)C)Oc3ccccc3)[C@@H](OC(=O)C(C)C)[C@H]2OC(=O)C(C)C)cn1	Severe acute respiratory syndrome coronavirus 2	viral replication, inhibitor	A549-ACE2	24 h	IC50	12.5 µM
COc1ccc(C=NNC(=S)N[N+](=O)[O-])cc1OC	Leishmania tropica	parasite growth	J774.A1	72 h, intracellular, amastigote	IC50	775 µM
Nc1ncc(-c2cn([C@@H]3O[C@](F)(CO)[C@@H](O)[C@H]3O)cn2)cn1	Severe acute respiratory syndrome coronavirus 2	viral replication, inhibitor	A549-ACE2	24 h	IC50	> 100 µM
Cc1c(O)cccc1C(=O)N[C@@H](CSc1ccccc1)[C@H](O)CN1C[C@H]2CCCC[C@H]2C[C@H]1C(=O)NC(C)(C)C	Severe acute respiratory syndrome coronavirus 2	viral replication, inhibitor	Calu-3	replicon	IC50	4.05 µM
